Experimental data from ChEMBL document CHEMBL3632508, “Discovery of α-mangostin as a novel competitive inhibitor against mutant isocitrate dehydrogenase-1” (Bioorg Med Chem Lett, 2015).
Activity calls are given as the source filed them. The rule behind the calls is not given here.

Columns and labels:
[1] = molecular target: Isocitrate dehydrogenase [NADP] cytoplasmic (Homo sapiens, UniProt O75874, R132H); assay: Competitive inhibition of IDH1-R132H mutant (unknown origin) using a-ketoglutarate and NADPH as substrate by steady state kinetic analysis
Summary of the method: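 IDH1-R132H in buffer of 150 mM NaCl, 20 mM Tris–Cl pH 7.5, 10 mM MnCl₂, 150 μM β-NADPH, 0.03% (w/v) BSA; α-ketoglutarate varied to reach maximal activity; steady-state kinetic parameters fitted with an enzyme kinetics module.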

[2] = Cytotoxicity against IDH1 expressing human MCF10A cells assessed as cell viability at 5 uM after 24 hrs by hemacytometer counting method; assay type: cell-based; details: mcf-10a
Summary of the method: (§1)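 Isogenic CRISPR-made IDH1 (+/+) and IDH1 (+/R132H) MCF10A cells seeded at 5.0 × 10⁴ per well, exposed to 5 μM compound, harvested at indicated times (24 h), viable cells counted by hemacytometer; mean ± standard deviation, Student t-test, n = 6.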

[3] = Cytotoxicity against IDH1-R132H mutant expressing human MCF10A cells assessed as cell viability at 5 uM after 24 hrs by hemacytometer counting method; assay type: cell-based; details: mcf-10a; summary of the method: as §1
[4] = tested on: Isocitrate dehydrogenase [NADP] cytoplasmic (Homo sapiens), O75874 [R132H]; assay: Inhibition of IDH1-R132H mutant in human MCF10A cells assessed as decrease in histone H3 trimethylated lysine level (H3K4me3) at 5 uM incubated for 30 mins by Western blotting method; assay type: cell-based; details: MCF-10A
Summary of the method: (§2)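 Isogenic IDH1 (+/R132H) MCF10A cells, compared with IDH1 (+/+) cells, given 5 μM compound; lysed in SDS buffer, protein by BCA, SDS-PAGE, PVDF transfer; probed overnight at 4 °C with H3K4me3, H3K9me3, H3K27me3, H3K36me3 or H3K79me3 antibodies, total H3 as reference; HRP secondary, ECL detection.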

[5] = tested on: Isocitrate dehydrogenase [NADP] cytoplasmic (Homo sapiens), O75874 [R132H]; assay: Inhibition of IDH1-R132H mutant in human MCF10A cells assessed as decrease in 5-methylcytosine level at 5 uM incubated for 24 hrs by DAPI staining based fluorescence microscopy; assay type: cell-based; details: MCF-10A
Summary of the method: (§3)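 Isogenic IDH1 (+/+) and (+/R132H) MCF10A cells on coverslips (5 × 10⁴ per well), 16 h at 37 °C, then 5 μM compound for 24 h; fixed in 4% paraformaldehyde, blocked, stained overnight with anti-5mC, 5hmC or 5fC antibodies; FITC secondary with DAPI, imaged by fluorescence microscopy.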

[6] = tested on: Isocitrate dehydrogenase [NADP] cytoplasmic (Homo sapiens), O75874 [R132H]; assay: Inhibition of IDH1-R132H mutant in human MCF10A cells assessed as decrease in histone H3 trimethylated lysine level (H3K9me3) at 5 uM incubated for 30 mins by Western blotting method; assay type: cell-based; details: MCF-10A; summary of the method: as §2
[7] = tested on: Isocitrate dehydrogenase [NADP] cytoplasmic (Homo sapiens), O75874 [R132H]; assay: Inhibition of IDH1-R132H mutant in human MCF10A cells assessed as decrease in histone H3 trimethylated lysine level (H3K27me3) at 5 uM incubated for 30 mins by Western blotting method; assay type: cell-based; details: MCF-10A; summary of the method: as §2
[8] = tested on: Isocitrate dehydrogenase [NADP] cytoplasmic (Homo sapiens), O75874 [R132H]; assay: Inhibition of IDH1-R132H mutant in human MCF10A cells assessed as decrease in histone H3 trimethylated lysine level (H3K36me3) at 5 uM incubated for 30 mins by Western blotting method; assay type: cell-based; details: MCF-10A; summary of the method: as §2
[9] = tested on: Isocitrate dehydrogenase [NADP] cytoplasmic (Homo sapiens), O75874 [R132H]; assay: Inhibition of IDH1-R132H mutant in human MCF10A cells assessed as decrease in histone H3 trimethylated lysine level (H3K79me3) at 5 uM incubated for 30 mins by Western blotting method; assay type: cell-based; details: MCF-10A; summary of the method: as §2
[10] = tested on: Isocitrate dehydrogenase [NADP] cytoplasmic (Homo sapiens), O75874 [R132H]; assay: Inhibition of IDH1-R132H mutant in human MCF10A cells assessed as increase in 5-hmC level at 5 uM incubated for 24 hrs by DAPI staining based fluorescence microscopy; assay type: cell-based; details: MCF-10A; summary of the method: as §3
[11] = tested on: Isocitrate dehydrogenase [NADP] cytoplasmic (Homo sapiens), O75874 [R132H]; assay: Inhibition of IDH1-R132H mutant in human MCF10A cells assessed as increase in 5-fC level at 5 uM incubated for 24 hrs by DAPI staining based fluorescence microscopy; assay type: cell-based; details: MCF-10A; summary of the method: as §3

Isocitrate dehydrogenase [NADP] cytoplasmic, sequence (O75874 2-414 R132H limits assumed): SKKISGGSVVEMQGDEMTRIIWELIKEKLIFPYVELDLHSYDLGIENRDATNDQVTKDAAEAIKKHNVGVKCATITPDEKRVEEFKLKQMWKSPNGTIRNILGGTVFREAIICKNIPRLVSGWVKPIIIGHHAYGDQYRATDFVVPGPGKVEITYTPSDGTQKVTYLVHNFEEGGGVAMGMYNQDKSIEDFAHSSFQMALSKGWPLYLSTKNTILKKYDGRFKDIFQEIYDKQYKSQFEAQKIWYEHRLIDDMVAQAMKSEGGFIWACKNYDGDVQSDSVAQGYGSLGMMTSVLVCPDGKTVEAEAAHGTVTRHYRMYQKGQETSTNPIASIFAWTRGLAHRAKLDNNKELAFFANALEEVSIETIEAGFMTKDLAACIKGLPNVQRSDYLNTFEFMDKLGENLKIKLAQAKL
Isocitrate dehydrogenase [NADP] cytoplasmic (Homo sapiens), O75874 [R132H], sequence (O75874 whole entry R132H): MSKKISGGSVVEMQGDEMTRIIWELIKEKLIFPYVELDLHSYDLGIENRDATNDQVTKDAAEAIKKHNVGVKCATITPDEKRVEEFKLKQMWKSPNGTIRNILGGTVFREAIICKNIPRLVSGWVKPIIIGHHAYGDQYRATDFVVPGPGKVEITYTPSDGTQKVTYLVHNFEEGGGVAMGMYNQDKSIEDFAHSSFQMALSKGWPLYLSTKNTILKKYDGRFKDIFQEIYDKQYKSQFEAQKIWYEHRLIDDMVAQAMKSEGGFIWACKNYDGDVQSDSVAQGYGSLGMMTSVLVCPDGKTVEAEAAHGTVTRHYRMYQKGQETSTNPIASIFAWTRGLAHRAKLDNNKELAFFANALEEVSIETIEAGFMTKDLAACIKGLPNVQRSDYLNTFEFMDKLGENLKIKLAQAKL

In the case of `CC(C)=CCc1c(O)cc2oc3cc(O)c(OCc4cn(CC(=O)OC(C)(C)C)nn4)c(CC=C(C)C)c3c(=O)c2c1O`, the Ki [1] is reported as “Not Active”.

For `C=CCOc1cc2oc3cc(O)c(OC)c(CC=C(C)C)c3c(=O)c2c(O)c1CC=C(C)C`, the Ki [1] was “Not Active”.

In the case of `CCN(CC)C(=O)Oc1cc2oc3cc(O)c(OC)c(CC=C(C)C)c3c(=O)c2c(O)c1CC=C(C)C`, the Ki [1] is reported as “Not Active”.

Compound `COc1cc2oc3cc(O)c(OC)c(CC=C(C)C)c3c(=O)c2c(O)c1CC=C(C)C` has a Ki ([1]; read-out: Ki) of 12 µM.

With `COc1c(O)cc2oc3cc(O)c(CC=C(C)C)c(O)c3c(=O)c2c1CC=C(C)C` [MANGOSTIN] the Ki ([1]; read-out: Ki) was 2.85 µM, the Activity [2] was “Non-toxic” and the Activity [3] was “Non-toxic”. For the same compound, the inhibition [4] was “Active”, the inhibition [5] was “Active” and the inhibition [6] was “Active”. For the same compound, the inhibition [7] was “Active”, the inhibition [8] was “Active” and the inhibition [9] was “Active”. The inhibition [10] was “Active” and the inhibition [11] was “Active”.

Compound `C=CCOc1cc2oc3cc(O)c(CC=C(C)C)c(O)c3c(=O)c2c(CC=C(C)C)c1OC` has a Ki ([1]; read-out: Ki) of 17.4 µM.
